In ChEMBL document CHEMBL1641522 (Bioorg Med Chem, 2011):
Activity calls are given as the source filed them. The rule behind the calls is not given here.

Tests used:
Tubulin (Sus scrofa) [1] = biological target: T1, Tubulin (Sus scrofa) (UniProt P02554+P02550); assay: Ratio of compound Kd to plinabulin Kd for porcine tubulin; type: protein assay
HT-29 [2] = assay: Cytotoxicity against human HT-29 cells after 72 hrs by XTT/PMS method; type: functional, cell-based; settings: HT-29, 72 h
In short: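 HT-29 colorectal adenocarcinoma cells in McCoy's 5A with 10% FBS, seeded at 5000 cells/well the day before. DMSO stocks serially diluted to 20 µM–2 pM final, exposed 72 h. XTT 0.1 mg/mL with 25 µM PMS added for 1 h. Formazan read at 492 nm, corrected at 690 nm. IC50 from triplicate experiments.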

Tubulin (Sus scrofa) [3] = biological target: T1, Tubulin (Sus scrofa); assay: Binding affinity to porcine tubulin at 2 uM incubated for 30 mins followed by UV irradiation at 365 nm at distance of 10 cm on ice by SDS-PAGE analysis in presence of colchicine; type: protein assay
In short: (§1)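 Competition labelling. […] Probe (2 µM, 2% DMSO final) was then added for 30 min at 37 °C. Irradiated at 365 nm, 10 cm, on ice for 30 s. Read by 10% SDS–PAGE and streptavidin–HRP/ECL blot.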

Tubulin (Sus scrofa) [4] = biological target: T1, Tubulin (Sus scrofa); assay: Binding affinity to porcine tubulin at 2 uM incubated for 30 mins followed by UV irradiation at 365 nm at distance of 10 cm on ice by SDS-PAGE analysis in presence of plinabulin; type: protein assay; in short: as §1
Tubulin (Sus scrofa) [5] = biological target: T1, Tubulin (Sus scrofa); assay: Binding affinity to porcine tubulin at 2 uM incubated for 30 mins by SDS-PAGE analysis; type: protein assay
In short: (§2)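 Tubulin (2 µM) in MES buffer pH 6.8 with 1 mM GTP and 2% DMSO, incubated with compound 30 min at 37 °C. Irradiated at 365 nm, 10 cm, on ice, 0–30 s. Separated by 10% SDS–PAGE and blotted to PVDF. Labelled tubulin detected with streptavidin–HRP/ECL chemiluminescence.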

HT-29 [6] = assay: Ratio of compound IC50 to plinabulin IC50 for human HT-29 cells; type: functional
Tubulin (Sus scrofa) [7] = biological target: T1, Tubulin (Sus scrofa); assay: Binding affinity to porcine tubulin incubated for 30 mins followed by UV irradiation at 365 nm for 30 seconds at distance of 10 cm on ice by SDS-PAGE analysis; type: protein assay; in short: as §2
Tubulin (Sus scrofa) [8] = biological target: T1, Tubulin (Sus scrofa); assay: Binding affinity to porcine tubulin at 2 uM incubated for 30 mins followed by UV irradiation at 365 nm at distance of 10 cm on ice by SDS-PAGE analysis in presence of D-biotin; type: protein assay; in short: as §1
Tubulin (Sus scrofa) [9] = biological target: T1, Tubulin (Sus scrofa); assay: Binding affinity to porcine tubulin at 2 uM incubated for 30 mins followed by UV irradiation at 365 nm at distance of 10 cm on ice by SDS-PAGE analysis; type: protein assay; settings: TDE = time-dependent effect; in short: as §2
Tubulin = Tubulin (Sus scrofa, UniProt P02554+P02550); assay: Binding affinity to porcine tubulin after 1 hr by spectrofluorometric analysis; type: protein assay
In short: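 Purified porcine tubulin (0.5 µM) in MES buffer pH 6.8 at 37 °C, titrated with compound. Kd derived from the quenching titration.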

T1 sequence (P02550 whole entry, looked up): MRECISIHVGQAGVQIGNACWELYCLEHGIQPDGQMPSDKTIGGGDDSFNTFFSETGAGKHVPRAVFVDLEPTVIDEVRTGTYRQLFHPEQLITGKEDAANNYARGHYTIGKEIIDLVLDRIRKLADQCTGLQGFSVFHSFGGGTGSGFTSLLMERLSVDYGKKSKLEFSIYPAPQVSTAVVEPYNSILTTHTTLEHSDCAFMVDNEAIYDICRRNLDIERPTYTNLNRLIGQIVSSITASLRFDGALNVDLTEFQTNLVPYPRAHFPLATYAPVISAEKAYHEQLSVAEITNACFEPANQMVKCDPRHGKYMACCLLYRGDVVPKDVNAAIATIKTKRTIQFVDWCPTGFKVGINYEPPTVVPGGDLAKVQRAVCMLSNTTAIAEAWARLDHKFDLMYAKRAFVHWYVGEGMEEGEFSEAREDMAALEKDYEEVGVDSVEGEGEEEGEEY
T1 sequence (P02554 whole entry, looked up): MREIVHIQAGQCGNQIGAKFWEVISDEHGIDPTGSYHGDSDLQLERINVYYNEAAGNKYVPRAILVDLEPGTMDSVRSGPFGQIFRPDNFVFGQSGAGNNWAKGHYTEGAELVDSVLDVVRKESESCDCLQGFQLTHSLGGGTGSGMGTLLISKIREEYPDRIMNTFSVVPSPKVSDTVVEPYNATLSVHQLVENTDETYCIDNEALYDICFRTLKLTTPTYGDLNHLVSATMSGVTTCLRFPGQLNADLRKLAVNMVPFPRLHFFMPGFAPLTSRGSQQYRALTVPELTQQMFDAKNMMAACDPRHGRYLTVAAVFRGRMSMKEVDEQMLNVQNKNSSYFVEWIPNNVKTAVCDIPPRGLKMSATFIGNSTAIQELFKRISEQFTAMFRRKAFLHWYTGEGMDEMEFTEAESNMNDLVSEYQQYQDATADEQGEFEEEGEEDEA

## CC(C)(Cc1cn(CCCNC(=O)CCCCCNC(=O)CCCCCNC(=O)CCCC[C@@H]2SC[C@@H]3NC(=O)N[C@@H]32)nn1)c1ocnc1/C=c1\[nH]c(=O)/c(=C/c2cccc(C(=O)c3ccccc3)c2)[nH]c1=O (stereo in doubt)
Tubulin (Sus scrofa) [1]
  Ratio: 17
HT-29 [2]
  IC50: 9790 nM
Tubulin (Sus scrofa) [3]
  Activity: inactive
Tubulin (Sus scrofa) [4]
  Activity: inactive
Tubulin (Sus scrofa) [5]
  Activity: inactive
HT-29 [6]
  Ratio IC50: 725
Tubulin (Sus scrofa) [7]
  Activity: Dose-dependent effect
Tubulin (Sus scrofa) [8]
  Activity: inactive
Tubulin (Sus scrofa) [9]
  Activity: tde
Tubulin
  Kd: 17900 nM

## COc1cc2c(c(OC)c1OC)-c1ccc(OC)c(=O)cc1[C@@H](NC(C)=O)CC2 [COLCHICINE]
HT-29 [2]
  IC50: 16.6 nM

## CC(C)(C)c1[nH]cnc1/C=c1\[nH]c(=O)/c(=C/c2ccccc2)[nH]c1=O [PLINABULIN]
HT-29 [2]
  IC50: 13.5 nM
